Assay results of several laboratories.
Each line is one published result; the experiments were not run side by side.
Organism: Plasmodium falciparum
Observed: parasite growth

CCn1cc(-c2nc(C)no2)c(=O)c2cc(F)c(N3CCCCCC3)cc21 — EC50 (3D7; 72 h; blood stage): 0.035 µM
CCCNCC(O)COc1ccccc1C(=O)CCc1ccccc1 (centres unmarked) — EC50 (SYBR Green; 3D7; blood stage): 2.69 µM
CN1CCC(c2cc(-c3ccncc3)c(-c3ccc(F)cc3)[nH]2)CC1 — EC50 (SYBR Green; A10; 3D7; 72 h; blood stage): 0.09 µM
C[C@H]1[C@@H](O)O[C@@H]2O[C@@]3(C)CC[C@H]4[C@H](C)CC[C@@H]1[C@@]24OO3 — EC50 (NF54; 24 h; gametocyte): 0.0138 µM
O=C(Nc1ccc(CNc2ncnc3ccccc23)cc1)c1ccc(Cl)c(F)c1 — EC50 (3D7; 72 h; blood stage): 1.51 µM
COc1ccc(NC(=O)N2CCCCN3[C@H](CN(C)C)[C@H](c4ccc(C#Cc5ccccc5)cc4)[C@@H]3C2)cc1 — EC50 (DD2; blood stage): 0.013 µM
COc1ncc(Nc2ccnc3cc(-c4ccc(S(=O)(=O)N5CCN(C)CC5)cc4)ccc23)cn1 — EC50 (D6; drug-resistant strain, blood stage): 0.05 µM
COc1ccc(OCCCO)cc1-c1cn2cc(-c3nnc(NCCCCc4ccccc4)o3)ccc2n1 — EC50 (3D7; 72 h; blood stage): 2.98 µM
COc1ccc(Nc2ccnc3cc(-c4cnc(N5CCN(C)CC5)nc4)ccc23)cc1Cl — EC50 (D6; drug-resistant strain, blood stage): 0.035 µM
CCn1cc(-c2nc(C)no2)c(=O)c2cc(F)c(N3CCCC(C)C3)cc21 (centres unmarked) — EC50 (3D7; 72 h; blood stage): 0.114 µM
Cc1nnc(Nc2ccnc3cc(-c4ccc(S(=O)(=O)N5CCN(C)CC5)cc4)ccc23)nc1C — EC50 (D6; drug-resistant strain, blood stage): 0.16 µM
CCn1cc(C(N)=O)c(=O)c2cc(F)c(N3CCC(C)CC3)cc21 — EC50 (3D7; 72 h; blood stage): 0.39 µM
Cc1ccc(Nc2ccnc3cc(-c4ccc(S(=O)(=O)N5CCN(C)CC5)cc4)ccc23)cn1 — EC50 (D6; drug-resistant strain, blood stage): 0.022 µM
CNS(=O)(=O)c1ccccc1Nc1nc(Nc2ccc(N3CCOCC3)cc2OC)ncc1Br — EC50 (3D7; 72 h; blood stage): 0.282 µM
CCn1cc(-c2nc(C)no2)c(=O)c2cc(F)c(N3CCC(c4ccccc4)CC3)cc21 — EC50 (3D7; 72 h; blood stage): 0.03 µM
CN1CCN(S(=O)(=O)c2cccc(-c3ccc4c(Nc5ccc(OCc6cccc(F)c6)c(Cl)c5)ccnc4c3)c2)CC1 — EC50 (D6; drug-resistant strain, blood stage): 0.01 µM
CCn1cc(-c2nc(C)no2)c(=O)c2cc(F)c(N3CCCC3)cc21 — EC50 (3D7; 72 h; blood stage): 0.5 µM
COc1ccc(Nc2ccnc3cc(-c4ccc(S(=O)(=O)N5CCN(C)CC5)cc4)ccc23)cc1 — EC50 (D6; drug-resistant strain, blood stage): 0.018 µM
COc1cc(OC)c(CCNC(=O)c2cn3cc(-c4cc(OCC(=O)O)ccc4OC)nc3s2)c(OC)c1 — EC50 (3D7; 72 h; blood stage): 2.23 µM
CCn1cc(-c2cccnc2)c(=O)c2cc(F)c(N3CCC(C)CC3)cc21 — EC50 (3D7; 72 h; blood stage): > 10 µM
